Common to all, as to type: functional
Test [1] deals with Mycobacterium tuberculosis. The experiment in a line: Antimycobacterial activity against Mycobacterium tuberculosis clinical isolates from tuberculosis patient assessed as percent sensitive isolates at 2 ug/ml by absolute-concentration method. Put shortly: (§1)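 Consecutive clinical M. tuberculosis isolates (196), Tbilisi, Jan–Mar 2006, primary culture on Lowenstein-Jensen medium. Suspension adjusted to 1 McFarland in sterile saline. 0.2 ml was plated onto drug-containing solid medium: a 10-fold dilution series for the 2, 4 and 40 µg/ml media, and a 100-fold dilution for the 0.2 µg/ml medium. Incubation at 37°C, 5–10% CO2, 28 days.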

Test [2] concerns Mycobacterium tuberculosis. Nature of the test: Antimycobacterial activity against Mycobacterium tuberculosis clinical isolates from tuberculosis patient assessed as percent specific isolates at 2 ug/ml by absolute-concentration method.
The subject of test [3] is Mycobacterium tuberculosis. Nature of the test: Antimycobacterial activity against Mycobacterium tuberculosis clinical isolates from tuberculosis patient assessed as percent sensitive isolates at 0.2 ug/ml by absolute-concentration method. Put shortly: as §1
Test [4] deals with Mycobacterium tuberculosis. The experiment in a line: Antimycobacterial activity against Mycobacterium tuberculosis clinical isolates from tuberculosis patient assessed as percent specific isolates at 0.2 ug/ml by absolute-concentration method.
Test [5] relates to Mycobacterium tuberculosis. The experiment in a line: Antimycobacterial activity against Mycobacterium tuberculosis clinical isolates from tuberculosis patient assessed as percent specific isolates at 40 ug/ml by absolute-concentration method.
In test [6] the test system is Mycobacterium tuberculosis. Nature of the test: Antimycobacterial activity against Mycobacterium tuberculosis clinical isolates from tuberculosis patient assessed as percent sensitive isolates at 40 ug/ml by absolute-concentration method. Put shortly: as §1
Test [7] relates to Mycobacterium tuberculosis. The experiment in a line: Antimycobacterial activity against Mycobacterium tuberculosis clinical isolates from tuberculosis patient assessed as percent sensitive isolates at 4 ug/ml by absolute-concentration method. Put shortly:
as §1

Test [8] deals with Mycobacterium tuberculosis. The experiment in a line: Antimycobacterial activity against Mycobacterium tuberculosis clinical isolates from tuberculosis patient assessed as percent specific isolates at 4 ug/ml by absolute-concentration method.

As to `CC[C@@H](CO)NCCN[C@@H](CC)CO` [ETHAMBUTOL], the Activity worked out at 50% in test [1] and 98.9% in test [2].
Turning to `NNC(=O)c1ccncc1` [ISONIAZID], the Activity in test [3] came to 85.4%; in test [4], 96.1%.
Turning to `CO[C@H]1/C=C/O[C@@]2(C)Oc3c(C)c(O)c4c(O)c(c(/C=N/N5CCN(C)CC5)c(O)c4c3C2=O)NC(=O)/C(C)=C\C=C\[C@H](C)[C@H](O)[C@@H](C)[C@@H](O)[C@@H](C)[C@H](OC(C)=O)[C@@H]1C` [RIFAMPIN], the values for the Activity in test [5] and in test [6] were 99.4% and 94.5%, respectively.
With `CN[C@@H]1[C@H](O[C@H]2[C@H](O[C@H]3[C@H](O)[C@@H](O)[C@H](N=C(N)N)[C@@H](O)[C@@H]3N=C(N)N)O[C@@H](C)[C@]2(O)C=O)O[C@@H](CO)[C@H](O)[C@H]1O` [STREPTOMYCIN], the figures for the Activity in test [7] and in test [8] were 69.6% and 99.2%, respectively.

Values taken from ChEMBL document CHEMBL1152997, “Prevalence of and molecular basis for tuberculosis drug resistance in the Republic of Georgia: validation of a QIAplex system for detection of drug resistance-related mutations” (2008).
